Measurements taken from ChEMBL document CHEMBL3351723, “New derivatives of lupane triterpenoids disturb breast cancer mitochondria and induce cell death” (Bioorg Med Chem, 2014).
Active and inactive are the calls of the source. The rule behind the calls is not given here.

Experiments:
Liver microsome [1] = experiment: Induction of mitochondrial function disruption in Wistar Han rat liver mitochondria energized with succinate assessed as adenosine diphosphate/O ratio measured at 0.067 ug/mg of protein (reference value: 2.3 +/- 0.2 no_unit); type: functional
MCF7 = experiment: Cytotoxicity against human MCF7 cells assessed as reduction in cell number in glucose-free, galactose/glutamine medium after 3 to 5 days; type: functional, cell-based
In short: (§1)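 Cells grown in glucose-free DMEM with galactose (1.8 g/L), L-glutamine (0.584 g/L), pyruvate and 10% FBS, forcing ATP from oxidative phosphorylation. Exposed to a dose range for 1, 3 and 5 days. Cell number read by sulforhodamine B and expressed as % of control. Mean ± SEM, 5 experiments.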

[2] = Cytotoxicity against human Hs578T cells assessed as decrease in live cells at 1 ug/ml for 24 to 48 hrs by flow cytometry; type: functional; conditions: Hs-578T
In short: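 Hs578T seeded at 2.5×10^4 cells/ml, exposed to 1 μg/ml or DMSO for 24 and 48 h. Cells trypsinized and resuspended in HEPES-buffered saline with 15 mM glucose. Stained 15 min at 37°C with 1 μM ethidium homodimer and 0.1 μM calcein-AM. Green (calcein) and red (ethidium homodimer) signals read by flow cytometry. Mean ± SEM, 6 experiments.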

[3] = Induction of apoptosis in human Hs578Bst cells assessed as distribution of mitochondrial polarization and morphology at 0.25 ug/ml after 6 hrs by confocal microscopy; type: functional, cell-based
In short: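 Cells were seeded on glass coverslips and left to attach for 24 h. They were then exposed to vehicle or 0.25 μg/ml compound for 6 h. For the last 30 min they were loaded with 100 nM TMRM in saline buffer with 15 mM glucose, and the probe was kept present during imaging. Mitochondrial polarization and morphology were imaged by fluorescence microscopy, and the TMRM fluorescence standard deviation was quantified. Four independent preparations, mean ± SEM.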

Hs-578T [4] = experiment: Induction of apoptosis in human Hs578T cells assessed as increase in p53 protein at 1 ug/ml after 24 hrs by Western blot analysis; type: functional, cell-based
In short: (§2)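 About 1.0×10^6 attached and floating HS578T cells, treated 24 h at 1 μg/ml, were lysed in HEPES/sucrose buffer with DTT, PMSF and protease inhibitors. Extracts were stored at -80°C, then p53 and cyclophilin D were semi-quantified by Western blot. Six experiments, mean ± SEM.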

Liver microsome [5] = experiment: Induction of mitochondrial function disruption in Wistar Han rat liver mitochondria energized with succinate assessed as State-4 level per mg of protein measured at 0.133 ug/mg of protein (reference value: 33.5 +/- 7.5 nmol/mg protein/min); type: functional
Liver microsome [6] = experiment: Induction of mitochondrial function disruption in Wistar Han rat liver mitochondria energized with succinate assessed as State-3 level per mg of protein measured at 0.067 ug/mg of protein (reference value: 130.8 +/- 24.1 nmol/mg protein/min); type: functional
[7] = Cytotoxicity against human MCF12A cells at 0.125 to 2 ug/ml after 1 to 5 days by sulforhodamine B assay; type: cell-based; conditions: mcf-12a
In short: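 Non-tumor cells seeded at 2×10^4 cells/ml and treated 24 h after seeding, in high-glucose DMEM with pyruvate, 10% FBS and penicillin-streptomycin, 37°C, 5% CO2. Compound exposure 0.125–2 μg/ml for 1, 3 and 5 days, with vehicle controls. Cells fixed and stained with sulforhodamine B for total cell mass. Data given as % of untreated control at each time point; five independent experiments.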

Hs-578T [8] = experiment: Effect on Bcl2 protein level in human Hs578T cells at 1 ug/ml after 24 hrs by Western blot analysis; type: functional, cell-based
Liver microsome [9] = experiment: Induction of mitochondrial function disruption in Wistar Han rat liver mitochondria energized with succinate assessed as adenosine diphosphate/O ratio measured at 0.333 ug/mg of protein (reference value: 2.3 +/- 0.2 no_unit); type: functional
Liver microsome [10] = experiment: Induction of mitochondrial function disruption in Wistar Han rat liver mitochondria energized with succinate assessed as respiratory control ratio measured at 0.133 ug/mg of protein (reference value: 4.1 +/- 0.5 no_unit); type: functional
MDA-MB-231 = experiment: Cytotoxicity against human MDA-MB-231 cells assessed as reduction in cell number in glucose-free, galactose/glutamine medium after 3 to 5 days; type: functional, cell-based; in short: as §1
Liver microsome [11] = experiment: Induction of mitochondrial function disruption in Wistar Han rat liver mitochondria energized with succinate assessed as State-3 level per mg of protein measured at 0.667 ug/mg of protein (reference value: 130.8 +/- 24.1 nmol/mg protein/min); type: functional
Hs-578T [12] = experiment: Cytotoxicity against human Hs578T cells at 0.125 to 2 ug/ml incubated for 6 hrs folowed by drug wash out and fresh medium addition and measured 5 days after wash out; type: functional, cell-based
Liver microsome [13] = experiment: Induction of mitochondrial function disruption in Wistar Han rat liver mitochondria energized with succinate assessed as respiratory control ratio measured at 1.333 ug/mg of protein (reference value: 4.1 +/- 0.5 no_unit); type: functional
Liver microsome [14] = experiment: Induction of mitochondrial function disruption in Wistar Han rat liver mitochondria energized with succinate assessed as respiratory control ratio measured at 0.333 ug/mg of protein (reference value: 4.1 +/- 0.5 no_unit); type: functional
Liver microsome [15] = experiment: Induction of mitochondrial function disruption in Wistar Han rat liver mitochondria energized with succinate assessed as respiratory control ratio measured at 0.067 ug/mg of protein (reference value: 4.1 +/- 0.5 no_unit); type: functional
Liver microsome [16] = experiment: Induction of mitochondrial permeability transition pore in Wistar Han rat liver mitochondria assessed as mitochondrial swelling by spectrophotometry relative to control
Hs-578T [17] = experiment: Effect on Bax protein level in human Hs578T cells at 1 ug/ml after 24 hrs by Western blot analysis; type: functional, cell-based
Liver microsome [18] = experiment: Induction of mitochondrial function disruption in Wistar Han rat liver mitochondria energized with succinate assessed as State-3 level per mg of protein measured at 0.333 ug/mg of protein (reference value: 130.8 +/- 24.1 nmol/mg protein/min); type: functional
[19] = Induction of mitochondrial permeability transition pore in Wistar Han rat liver mitochondria assessed as mitochondrial swelling by spectrophotometry; type: functional
In short: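 Isolated rat liver mitochondria were energized with succinate plus rotenone and pre-incubated with compound at 0.07–1.33 µg/mg protein. MPT was then triggered by one Ca2+ pulse of 40 nmol/mg protein. Swelling was followed as pseudo-absorbance at 540 nm, and amplitude is basal minus the reading 600 s after Ca2+. Cyclosporin A at 1 µM was the reference, with 6 preparations.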

Hs-578T [20] = experiment: Induction of apoptosis in human Hs578T cells assessed as increase in cyclophilin D protein at 1 ug/ml after 24 hrs by Western blot analysis; type: functional, cell-based; in short: as §2

In the case of `C=C(C)[C@@H]1CC[C@]2(COC(=O)C[n+]3ccc(N(C)C)cc3)CC[C@]3(C)[C@H](CC[C@@H]4[C@@]5(C)CC[C@H](OC(=O)C[n+]6ccc(N(C)C)cc6)C(C)(C)[C@@H]5CC[C@]43C)[C@@H]12.[Cl-].[Cl-]`, the Ratio (Liver microsome [1]) is reported as 2.4, the inhibition (MCF7) is reported as “Active” and the inhibition at 1 µg/mL [2] is reported as 10%. For the same molecule, the Activity [3] was “Active”, the Activity (Hs-578T [4]) was “Active” and the Activity (Liver microsome [5]) was 34.5 nmol/min. The Activity (Liver microsome [6]) was 132 nmol/min, the Activity [7] was “Toxic” and the Activity (Hs-578T [8]) was “inactive”. The Ratio (Liver microsome [9]) was 2.2, the Ratio (Liver microsome [10]) was 4.1 and the “Cytotoxicity (active/inactive call)” value (MDA-MB-231) was “Active”. For the same molecule, the Activity (Liver microsome [11]) was 141 nmol/min, the inhibition (Hs-578T [12]) was “Active” and the Ratio (Liver microsome [13]) was 4. The Ratio (Liver microsome [14]) was 4.4, the Ratio (Liver microsome [15]) was 4.1 and the fold change (FC) (Liver microsome [16]) was 5. The Activity (Hs-578T [17]) was “inactive”, the Activity (Liver microsome [18]) was 136 nmol/min and the Activity [19] was “Dose-dependent effect”. For the same molecule, the Activity (Hs-578T [20]) was “Active”.

In the case of `C=C(C)[C@@H]1CC[C@]2(COC(=O)CC[n+]3ccc(N(C)C)cc3)CC[C@]3(C)[C@H](CC[C@@H]4[C@@]5(C)CC[C@H](OC(=O)CC[n+]6ccc(N(C)C)cc6)C(C)(C)[C@@H]5CC[C@]43C)[C@@H]12.[Cl-].[Cl-]`, the Ratio (Liver microsome [1]) is reported as 1.8, the inhibition (MCF7) is reported as “Active” and the Activity [3] is reported as “inactive”. For the same molecule, the Activity (Hs-578T [4]) was “Active”, the Activity (Liver microsome [5]) was 25.3 nmol/min and the Activity (Liver microsome [6]) was 127 nmol/min. For the same molecule, the Activity [7] was “Toxic”, the Activity (Hs-578T [8]) was “inactive” and the Ratio (Liver microsome [9]) was 1.8. For the same molecule, the Ratio (Liver microsome [10]) was 4.1, the “Cytotoxicity (active/inactive call)” value (MDA-MB-231) was “Active” and the Activity (Liver microsome [11]) was 116 nmol/min. For the same molecule, the inhibition (Hs-578T [12]) was “Active”, the Ratio (Liver microsome [13]) was 4.3 and the Ratio (Liver microsome [14]) was 4.1. For the same molecule, the Ratio (Liver microsome [15]) was 4.3, the Activity (Hs-578T [17]) was “inactive” and the Activity (Liver microsome [18]) was 121 nmol/min. The Activity [19] was “inactive” and the Activity (Hs-578T [20]) was “Active”.

For `C=C(C)[C@@H]1CC[C@]2(COC(=O)C(CC)[n+]3ccc(N(C)C)cc3)CC[C@]3(C)[C@H](CC[C@@H]4[C@@]5(C)CC[C@H](OC(=O)C(CC)[n+]6ccc(N(C)C)cc6)C(C)(C)[C@@H]5CC[C@]43C)[C@@H]12` (some centres undefined), the Ratio (Liver microsome [1]) was 1.6, the inhibition (MCF7) was “Active” and the inhibition at 1 µg/mL [2] was 10%. For the same molecule, the Activity [3] was “Active”, the Activity (Hs-578T [4]) was “Active” and the Activity (Liver microsome [5]) was 23.7 nmol/min. The Activity (Liver microsome [6]) was 130 nmol/min, the Activity (Hs-578T [8]) was “inactive” and the Ratio (Liver microsome [9]) was 1.6. The Ratio (Liver microsome [10]) was 3, the “Cytotoxicity (active/inactive call)” value (MDA-MB-231) was “Active” and the Activity (Liver microsome [11]) was 125 nmol/min. It also gave a Ratio (Liver microsome [13]) of 3.2, a Ratio (Liver microsome [14]) of 3.2 and a Ratio (Liver microsome [15]) of 3. The fold change (FC) (Liver microsome [16]) was 5, the Activity (Hs-578T [17]) was “inactive” and the Activity (Liver microsome [18]) was 132 nmol/min. For the same molecule, the Activity [19] was “Dose-dependent effect” and the Activity (Hs-578T [20]) was “Active”.

For `C=C(C)[C@@H]1CC[C@]2(COC(=O)C[N+](C)(C)C(C)C)CC[C@]3(C)[C@H](CC[C@@H]4[C@@]5(C)CC[C@H](OC(=O)C[N+](C)(C)C(C)C)C(C)(C)[C@@H]5CC[C@]43C)[C@@H]12.[Cl-].[Cl-]`, the Ratio (Liver microsome [1]) was 3, the inhibition (MCF7) was “Active” and the inhibition at 1 µg/mL [2] was 10%. For the same molecule, the Activity [3] was “Active”, the Activity (Hs-578T [4]) was “Active” and the Activity (Liver microsome [5]) was 28.6 nmol/min. For the same molecule, the Activity (Liver microsome [6]) was 117 nmol/min, the Activity [7] was “Non-toxic” and the Activity (Hs-578T [8]) was “inactive”. For the same molecule, the Ratio (Liver microsome [9]) was 2.9, the Ratio (Liver microsome [10]) was 4 and the “Cytotoxicity (active/inactive call)” value (MDA-MB-231) was “Active”. The Activity (Liver microsome [11]) was 116 nmol/min, the inhibition (Hs-578T [12]) was “Active” and the Ratio (Liver microsome [13]) was 4.2. For the same molecule, the Ratio (Liver microsome [14]) was 4.2, the Ratio (Liver microsome [15]) was 4 and the fold change (FC) (Liver microsome [16]) was 5. The Activity (Hs-578T [17]) was “inactive”, the Activity (Liver microsome [18]) was 121 nmol/min and the Activity [19] was “Dose-dependent effect”. The Activity (Hs-578T [20]) was “Active”.
